Measurements published in ChEMBL document CHEMBL3232906, “2-Amino-3-(phenylsulfanyl)norbornane-2-carboxylate: an appealing scaffold for the design of Rac1-Tiam1 protein-protein interaction inhibitors” (J Med Chem, 2014).
The source made the active and inactive calls. The rule behind the calls is not given here.

Columns and labels:
[1] = biological target: T1, Ras-related C3 botulinum toxin substrate 1/T-lymphoma invasion and metastasis-inducing protein 1 (Homo sapiens, UniProt P63000+Q13009); test: Inhibition of Rac1-Tiam1 interaction in human smooth muscle cells assessed as reduction of PDGF-BB stimulated GTP bound Rac1 level at 10 uM preincubated for 4 hrs followed by PDGF-BB stimulation measured after 2 mins by G-LISA assay relative to control; type: cell-based
Summary of the method: (§1)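 Cultured human aortic SMCs seeded at 2 × 10^5/35 mm dish in DMEM + 10% FCS, switched after 24 h to 0.4% FCS for 48 h. Compounds (DMSO stocks) added at 10 μM final for 4 h, then PDGF-BB 20 ng/mL for 2 min. Lysates analysed by G-LISA (RBD-coated plate, antibody/HRP detection) for Rac1–GTP or RhoA–GTP. Mean ± SD of triplicates.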

[2] = biological target: T1, Ras-related C3 botulinum toxin substrate 1/T-lymphoma invasion and metastasis-inducing protein 1; test: Inhibition of Rac1-Tiam1 interaction in human smooth muscle cells assessed as reduction of PDGF-BB stimulated GTP bound Rac1 level preincubated for 4 hrs followed by PDGF-BB stimulation measured after 2 mins by G-LISA assay; type: cell-based
Summary of the method: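 SMCs serum-starved (0.4% FCS, 48 h) after seeding at 2 × 10^5/35 mm dish, treated 4 h with compound at 1, 2.5, 5 and 10 μM final, then stimulated with PDGF-BB 20 ng/mL for 2 min. Rac1–GTP in lysates read by G-LISA (Rac1-RBD plate, primary antibody plus HRP secondary). IC50 from concentration–response; triplicates, mean ± SD.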

[3] = biological target: Transforming protein RhoA (Homo sapiens) (UniProt P61586); test: Activation of RhoA in human smooth muscle cells assessed as PDGF-BB stimulated GTP bound protein level at 10 uM preincubated for 4 hrs followed by PDGF-BB stimulation measured after 2 mins by G-LISA assay; type: cell-based; summary of the method: as §1
Homo sapiens = species on record: Homo sapiens; test: Antimigratory activity against human smooth muscle cells assessed as inhibition of PDGF-BB-induced cell motility at 10 uM measured for 16 hrs by video microscopic analysis; type: functional, cell-based
Summary of the method: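 SMCs seeded at 2 × 10^4 per well of 24-well tray in DMEM + 10% FCS, moved to 0.4% FCS for 48 h. Compound added at 10 μM final together with PDGF-BB 20 ng/mL. Time-lapse video microscopy at 37 °C for 16 h; cells manually tracked and distance covered measured for 10 cells per condition from three independent experiments, mean ± SD.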

Sequence of Transforming protein RhoA (Homo sapiens) (P61586 whole entry): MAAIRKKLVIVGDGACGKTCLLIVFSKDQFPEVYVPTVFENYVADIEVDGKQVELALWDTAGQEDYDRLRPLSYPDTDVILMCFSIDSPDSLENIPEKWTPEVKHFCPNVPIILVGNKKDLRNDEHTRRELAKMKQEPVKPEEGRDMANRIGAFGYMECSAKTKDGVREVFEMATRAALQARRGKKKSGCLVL

SMILES: CCOC(=O)[C@]1(N)[C@@H]2C[C@@H](C[C@H]2c2cccc(Nc3ccc(N)cc3)c2)[C@@H]1Sc1ccccc1 (relative stereo)
- inhibition [1]: 75%
- IC50 [2]: 2500 nM
- inhibition [2]: Dose-dependent effect
- Activity [3]: Active
- inhibition (Homo sapiens): Active

SMILES: CCOC(=O)[C@@]1(N)[C@@H]2C[C@@H](C[C@H]2c2cccc(Nc3ccc(N)cc3)c2)[C@@H]1Sc1ccccc1 (relative stereo)
- inhibition [1]: Active
- Activity [3]: Active

SMILES: CCOC(=O)[C@@]1(N)[C@@H]2C[C@@H]([C@@H](c3cccc(Nc4ccc(N)cc4)c3)C2)[C@@H]1Sc1ccccc1 (relative stereo)
- inhibition [1]: Active
- Activity [3]: Active

SMILES: CCOC(=O)[C@]1(N)[C@@H]2C[C@@H](C[C@H]2c2cccc(Nc3ccc(N)cc3)c2)[C@H]1Sc1ccccc1 (relative stereo)
- inhibition [1]: Active
- Activity [3]: Active

SMILES: CCOC(=O)[C@]1(N)[C@@H]2C[C@@H]([C@@H](c3cccc(Nc4ccc(N)cc4)c3)C2)[C@@H]1Sc1ccccc1 (relative stereo)
- inhibition [1]: Active
- Activity [3]: Active

SMILES: CCOC(=O)[C@]1(N)[C@@H]2C[C@@H]([C@@H](c3cccc(Nc4ccc(N)cc4)c3)C2)[C@H]1Sc1ccccc1 (relative stereo)
- inhibition [1]: Active
- Activity [3]: Active
